Converted amounts (≈) assume the structure as drawn.
Key:
Plasmodium falciparum = test: Antiplasmodial activity against Plasmodium falciparum NF54; type: functional, organism-based
[1] = Inhibition of beta-hematin polymerization; design: species or system Plasmodium falciparum
Plasmodium yoelii = test: Antimalarial activity against Plasmodium yoelii N67 infected in Swiss mice (Mus musculus) at 30 mg/kg, intraperitoneally; type: functional; settings: route intraperitoneal
Method in brief: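 Swiss mice infected with P. yoelii N-67, dosed ip at 30 mg/kg once daily for four consecutive days; saline-treated controls. Parasitaemia on day 4 gives % suppression = [(C − T)/C] × 100 (C, T = control, treated parasitaemia). Mean survival time counted only for mice dying within the 28-day observation period; survivors beyond 28 days excluded.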

Mus musculus = test: Mean survival time of Swiss mice (Mus musculus) infected with Plasmodium yoelii N67 at 30 mg/kg, intraperitoneally; type: functional; settings: route intraperitoneal
Method in brief: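 Swiss mice infected with P. yoelii N-67; test compounds at 30 mg/kg given intraperitoneally once daily on four consecutive days; saline-treated mice as controls. Mice followed for 28 days; mean survival time (± SE) counted only for mice dying within that period, with survivors beyond 28 days excluded.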

Compound | IC50 (Plasmodium falciparum) [µM] | MIC (Plasmodium falciparum) [µM] | IC50 [1] [equivalents] | Activity (Plasmodium yoelii) [%] | MST (Mus musculus) [days]
O=C1c2ccccc2SC(c2ccc(Cl)cc2)N1CCCCNc1ccnc2cc(Cl)ccc12 (stereo not given) | 1.27 | 2.17 (≈ 1.1 µg/mL) | 0.95 |  | 
CCN(CC)CCCC(C)Nc1ccnc2cc(Cl)ccc12 (stereo not given) [CHLOROQUINE] |  | 0.39 (≈ 0.125 µg/mL) |  | 99.99 | 20
O=C1CSCN1CCCNc1ccnc2cc(Cl)ccc12 | 1.65 | 3.11 (≈ 1 µg/mL) | 0.96 |  | 
O=C1c2ccccc2SC(c2c(Cl)cccc2Cl)N1CCNc1ccnc2cc(Cl)ccc12 (stereo not given) | 0.291 | 5.88 (≈ 3.03 µg/mL) | 0.49 |  | 
O=C1CCSC(c2c(Cl)cccc2Cl)N1CCNc1ccnc2cc(Cl)ccc12 (stereo not given) | 3.27 | 4.28 (≈ 2 µg/mL) | 0.45 |  | 
O=C1CSC(c2c(Cl)cccc2Cl)N1CCNc1ccnc2cc(Cl)ccc12 (stereo not given) | 0.039 | 0.55 (≈ 0.249 µg/mL) | 0.46 | 76.08 | 14.6
O=C1CSCN1CCCCNc1ccnc2cc(Cl)ccc12 | 2.65 | 5.96 (≈ 2 µg/mL) | 0.91 |  | 
O=C1CCSC(c2ccc(Cl)cc2)N1CCCCNc1ccnc2cc(Cl)ccc12 (stereo not given) | 0.271 | 0.54 (≈ 0.249 µg/mL) | 0.76 | 62.32 | 13.8
O=C1CCSC(c2ccc(Cl)cc2)N1CCNc1ccnc2cc(Cl)ccc12 (stereo not given) | 4.07 | 4.62 (≈ 2 µg/mL) | 0.47 |  | 
O=C1CSC(c2c(Cl)cccc2Cl)N1CCCNc1ccnc2cc(Cl)ccc12 (stereo not given) | 0.138 | 0.27 (≈ 0.126 µg/mL) | 0.39 | 40.08 | 10.6
O=C1CSCN1CCNc1ccnc2cc(Cl)ccc12 | 2.14 | 3.25 (≈ 1 µg/mL) | 0.98 |  | 
O=C1CSC(c2ccc(Cl)cc2)N1CCCNc1ccnc2cc(Cl)ccc12 (stereo not given) | 1.04 | 1.16 (≈ 0.502 µg/mL) | 0.56 |  | 
O=C1c2ccccc2SC(c2c(Cl)cccc2Cl)N1CCCCNc1ccnc2cc(Cl)ccc12 (stereo not given) | 3.07 | 13.8 (≈ 7.5 µg/mL) | 0.97 |  | 
O=C1c2ccccc2SCN1CCCCNc1ccnc2cc(Cl)ccc12 | 1.51 | 2.51 (≈ 0.999 µg/mL) | 0.89 |  | 
O=C1c2ccccc2SCN1CCNc1ccnc2cc(Cl)ccc12 | 0.065 | 0.68 (≈ 0.252 µg/mL) | 0.94 | 48.33 | 11.4
CC1SCN(CCCCNc2ccnc3cc(Cl)ccc23)C1=O (stereo not given) | 1.29 | 5.73 (≈ 2 µg/mL) | 0.98 |  | 

Compound | IC50 (Plasmodium falciparum) [µM] | MIC (Plasmodium falciparum) [µM] | IC50 [1] [equivalents] | Activity (Plasmodium yoelii) [%] | MST (Mus musculus) [days]
O=C1CCSC(c2ccc(Cl)cc2)N1CCCNc1ccnc2cc(Cl)ccc12 (stereo not given) | 0.014 | 0.28 (≈ 0.125 µg/mL) | 0.62 | 23.5 | 12
O=C1c2ccccc2SC(c2ccc(Cl)cc2)N1CCCNc1ccnc2cc(Cl)ccc12 (stereo not given) | 1.03 | 2.02 (≈ 0.999 µg/mL) | 0.46 |  | 
O=C1CCSCN1CCCNc1ccnc2cc(Cl)ccc12 | 1.81 | 2.48 (≈ 0.833 µg/mL) | 0.96 |  | 
O=C1c2ccccc2SC(c2ccc(Cl)cc2)N1CCNc1ccnc2cc(Cl)ccc12 (stereo not given) | 0.013 | 0.26 (≈ 0.125 µg/mL) | 0.24 | 81 | 15.2
O=C1c2ccccc2SC(c2c(Cl)cccc2Cl)N1CCCNc1ccnc2cc(Cl)ccc12 (stereo not given) | 2.19 | 9.45 (≈ 5 µg/mL) | 0.65 |  | 
O=C1CCSC(c2c(Cl)cccc2Cl)N1CCCNc1ccnc2cc(Cl)ccc12 (stereo not given) | 6.15 | 10.4 (≈ 5 µg/mL) | 0.88 |  | 
O=C1CCSCN1CCNc1ccnc2cc(Cl)ccc12 | 2.92 | 6.21 (≈ 2 µg/mL) | 0.99 |  | 
O=C1CSC(c2ccc(Cl)cc2)N1CCNc1ccnc2cc(Cl)ccc12 (stereo not given) | 0.98 | 1.2 (≈ 0.502 µg/mL) | 0.75 |  | 
CC1SCN(CCCNc2ccnc3cc(Cl)ccc23)C1=O (stereo not given) | 2.33 | 5.65 (≈ 1.9 µg/mL) | 1.02 |  | 
O=C1CCSC(c2c(Cl)cccc2Cl)N1CCCCNc1ccnc2cc(Cl)ccc12 (stereo not given) | 7.15 | 15.2 (≈ 7.5 µg/mL) | 0.58 |  | 
O=C1CSC(c2c(Cl)cccc2Cl)N1CCCCNc1ccnc2cc(Cl)ccc12 (stereo not given) | 3.03 | 6.17 (≈ 2.97 µg/mL) | 0.64 |  | 
O=C1c2ccccc2SCN1CCCNc1ccnc2cc(Cl)ccc12 | 0.429 | 1.3 (≈ 0.499 µg/mL) | 0.78 |  | 
O=C1CCSCN1CCCCNc1ccnc2cc(Cl)ccc12 | 1.81 | 2.86 (≈ 1 µg/mL) | 0.89 |  | 
O=C1CSC(c2ccc(Cl)cc2)N1CCCCNc1ccnc2cc(Cl)ccc12 (stereo not given) | 1.98 | 4.08 (≈ 1.82 µg/mL) | 0.85 |  | 
CC1SCN(CCNc2ccnc3cc(Cl)ccc23)C1=O (stereo not given) | 1.68 | 3.11 (≈ 1 µg/mL) | 1.05 |  | 
